Active and inactive are the calls of the source. The rule behind the calls is not given here.
Assays:
Format in all cases: functional
HL-60 [1] = experiment: Induction of cell differentiation in human HL60 cells assessed as alpha naphthyl esterase activity at 0.0001 uM after 4 days
Summary of the method: (§1)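 HL-60 cells in RPMI 1640 with 5% heat-inactivated calf serum at 37° under 5% CO2. Log-phase cells diluted to 1.2×10^5 cells/ml and preincubated 18 h, then samples added in DMSO (final 0.1%, DMSO controls). Cells scored after 4 days.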

HL-60 [2] = experiment: Induction of cell differentiation in human HL60 cells assessed as alpha naphthyl esterase activity at 0.001 uM after 4 days; summary of the method: as §1
HL-60 [3] = experiment: Induction of cell differentiation in human HL60 cells assessed as alpha naphthyl esterase activity at 0.01 uM after 4 days; summary of the method: as §1
HL-60 [4] = experiment: Induction of cell differentiation in human HL60 cells assessed as alpha naphthyl esterase activity at 0.1 uM after 4 days; summary of the method: as §1
HL-60 [5] = experiment: Induction of cell differentiation in human HL60 cells assessed as alpha naphthyl esterase activity at 1 uM after 4 days; summary of the method: as §1
HL-60 [6] = experiment: Induction of terminal cell differentiation in human HL60 cells at 0.0001 uM after 4 days by NBT reduction assay
Summary of the method: (§2)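 Log-phase HL-60 cells (RPMI 1640, 5% heat-inactivated calf serum, 37°, 5% CO2) were diluted to 1.2×10^5 cells/ml, preincubated 18 h, then treated 4 days with samples in DMSO (final 0.1%; DMSO controls). 10^6 cells were mixed 1:1 with fresh PBS holding 2 mg/ml NBT and 5 μg/ml TPA, 1 h at 37°. Formazan-positive cells were counted microscopically as % NBT-positive.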

HL-60 [7] = experiment: Induction of terminal cell differentiation in human HL60 cells at 0.001 uM after 4 days by NBT reduction assay; summary of the method: as §2
HL-60 [8] = experiment: Induction of terminal cell differentiation in human HL60 cells at 0.01 uM after 4 days by NBT reduction assay; summary of the method: as §2
HL-60 [9] = experiment: Induction of terminal cell differentiation in human HL60 cells at 0.1 uM after 4 days by NBT reduction assay; summary of the method: as §2
HL-60 [10] = experiment: Induction of terminal cell differentiation in human HL60 cells at 1 uM after 4 days by NBT reduction assay; summary of the method: as §2
HL-60 [11] = experiment: Induction of terminal cell differentiation in human HL60 cells assessed as inhibition of [3H]thymidine incorporation at 0.1 uM after 4 days; parameters: scale not given: the % may be the effect or the level left
Summary of the method: (§3)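 HL-60 cells were kept in RPMI 1640 with 5% heat-inactivated calf serum and penicillin/streptomycin at 37° under 5% CO2. Log-phase cells were diluted to 1.2×10^5 cells/ml and preincubated 18 h. Samples were added in DMSO (final 0.1%; vehicle controls matched) for 4 days. Aliquots then got 0.5 μCi/ml [3H]thymidine for 16 h more, were harvested and scintillation-counted. % incorporation per 10^6 cells = sample DPM / DMSO-control DPM.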

HL-60 [12] = experiment: Induction of terminal cell differentiation in human HL60 cells assessed as inhibition of [3H]thymidine incorporation at 0.01 uM after 4 days; parameters: scale not given: the % may be the effect or the level left; summary of the method: as §3
HL-60 [13] = experiment: Induction of terminal cell differentiation in human HL60 cells assessed as inhibition of [3H]thymidine incorporation at 0.001 uM after 4 days; parameters: scale not given: the % may be the effect or the level left; summary of the method: as §3
HL-60 [14] = experiment: Induction of terminal cell differentiation in human HL60 cells assessed as inhibition of [3H]thymidine incorporation at 0.0001 uM after 4 days; parameters: scale not given: the % may be the effect or the level left
Summary of the method: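 After 4-day sample treatment, 100 μl of HL-60 cells pulsed with 0.5 μCi/ml [3H]thymidine (65 Ci/mmol) for 16 h. Cells harvested and counted by liquid scintillation. Incorporation per 10^6 cells given as sample DPM divided by DMSO-control DPM.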

HL-60 [15] = experiment: Induction of terminal cell differentiation in human HL60 cells assessed as inhibition of [3H]thymidine incorporation at 1 uM after 4 days; parameters: scale not given: the % may be the effect or the level left; summary of the method: as §3
HL-60 [16] = experiment: Induction of terminal cell differentiation in human HL60 cells assessed as naphthol AS-D chloroacetate esterase activity at 1 uM after 4 days
Summary of the method: (§4)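 HL-60 cells were grown in RPMI 1640 with 5% heat-inactivated calf serum at 37°, 5% CO2. They were diluted to 1.2×10^5 cells/ml, preincubated 18 h, then exposed 4 days to DMSO-dissolved samples (final DMSO 0.1%, matched vehicle controls). Specific esterase (naphthol AS-D chloroacetate) was scored cytochemically with a commercial kit as the percentage of differentiated cells.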

HL-60 [17] = experiment: Induction of terminal cell differentiation in human HL60 cells assessed as naphthol AS-D chloroacetate esterase activity at 0.1 uM after 4 days; summary of the method: as §4
HL-60 [18] = experiment: Induction of terminal cell differentiation in human HL60 cells assessed as naphthol AS-D chloroacetate esterase activity at 0.01 uM after 4 days; summary of the method: as §4
HL-60 [19] = experiment: Induction of terminal cell differentiation in human HL60 cells assessed as naphthol AS-D chloroacetate esterase activity at 0.001 uM after 4 days; summary of the method: as §4
HL-60 [20] = experiment: Induction of terminal cell differentiation in human HL60 cells assessed as naphthol AS-D chloroacetate esterase activity at 0.0001 uM after 4 days; summary of the method: as §4
HL-60 [21] = experiment: Induction of terminal cell differentiation in human HL60 cells assessed as cell viability at 1 uM by trypan blue exclusion method; conditions: read-out: Activity
Summary of the method: (§5)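 HL-60 cells preincubated 18 h at 1.2×10^5 cells/ml, then exposed 4 days to samples in DMSO (final 0.1%). Viability by trypan blue exclusion: viable/(viable+dead)×100. Cell counts also taken after 4 days.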

HL-60 [22] = experiment: Induction of terminal cell differentiation in human HL60 cells assessed as cell viability at 0.1 uM by trypan blue exclusion method; conditions: read-out: Activity; summary of the method: as §5
HL-60 [23] = experiment: Induction of terminal cell differentiation in human HL60 cells assessed as cell viability at 0.01 uM by trypan blue exclusion method; conditions: read-out: Activity; summary of the method: as §5
HL-60 [24] = experiment: Induction of terminal cell differentiation in human HL60 cells assessed as cell viability at 0.001 uM by trypan blue exclusion method; conditions: read-out: Activity; summary of the method: as §5
HL-60 [25] = experiment: Induction of terminal cell differentiation in human HL60 cells assessed as cell viability at 0.0001 uM by trypan blue exclusion method; conditions: read-out: Activity; summary of the method: as §5
Platelet [26] = experiment: Antiplatelet activity against rabbit platelet assessed as inhibition of arachidonic acid-induced platelet aggregation at 100 ug/ml; conditions: Oryctolagus cuniculus
Platelet [27] = experiment: Antiplatelet activity against rabbit platelet assessed as inhibition of collagen-induced platelet aggregation at 100 ug/ml; conditions: Oryctolagus cuniculus
Platelet [28] = experiment: Antiplatelet activity against rabbit platelet assessed as inhibition of platelet activating factor-induced platelet aggregation at 100 ug/ml; conditions: Oryctolagus cuniculus

Molecule C=C1/C(=C\C=C2/CCC[C@]3(C)[C@@H]([C@H](C)CCCC(C)(C)O)CC[C@@H]23)C[C@@H](O)C[C@@H]1O [CALCITRIOL] has an Activity (HL-60 [1]) of 2.5%, an Activity (HL-60 [2]) of 14% and an Activity (HL-60 [3]) of 68%. It also gave an Activity (HL-60 [4]) of 90.1%, an Activity (HL-60 [5]) of 95.3% and an Activity (HL-60 [6]) of 8.8%. It also gave an Activity (HL-60 [7]) of 28.5%, an Activity (HL-60 [8]) of 73.3% and an Activity (HL-60 [9]) of 80%. The Activity (HL-60 [10]) was 90.5%, the Activity (HL-60 [11]) was 92% and the Activity (HL-60 [12]) was 58.3%. It also gave an Activity (HL-60 [13]) of 32.3%, an Activity (HL-60 [14]) of 6% and an Activity (HL-60 [15]) of 95.3%. For the same molecule, the Activity (HL-60 [16]) was 2%, the Activity (HL-60 [17]) was 2% and the Activity (HL-60 [18]) was 4%. It also gave an Activity (HL-60 [19]) of 4.6%, an Activity (HL-60 [20]) of 5% and a viability at 1 µM (HL-60 [21]) of 92%. The viability at 0.1 µM (HL-60 [22]) was 95%, the viability at 0.01 µM (HL-60 [23]) was 97% and the viability at 0.001 µM (HL-60 [24]) was 99%. The viability at 0.0001 µM (HL-60 [25]) was 98%.

For Oc1cnc2c(ccc3cc4c(cc32)OCO4)c1, the Activity (Platelet [26]) was “inactive”, the Activity (Platelet [27]) was “inactive” and the Activity (Platelet [28]) was “inactive”.

From ChEMBL document CHEMBL1148054, “Chemical and bioactive constituents from Zanthoxylum simulans” (J Nat Prod, 1994)
